{"source": "ChEMBL document CHEMBL5032505", "about": "“Design, Synthesis, and Activity Evaluation of Stereoconfigured Tartarate Derivatives as Potential Anti-inflammatory Agents In Vitro and In Vivo” (J Med Chem, 2021)", "key": {"[1]": {"test": "Inhibition of soybean LOX using arachidonic acid as substrate incubated for 5 mins", "set-up": "species or system Glycine max", "in_short": "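Soybean lipoxygenase in assay buffer, compounds at 10⁻⁴–10⁻⁸ M from DMSO stocks, triplicate. Reaction started with arachidonic acid and shaken 5 min. Chromogen added, shaken 5 min more, absorbance read at 490 nm. Blanks were buffer + AA. % inhibition computed with chromogen extinction coefficient 9.47 mM⁻¹.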"}, "[2]": {"molecular_target": "T1, Prostaglandin G/H synthase 1 (Ovis aries, UniProt P05979)", "T1 sequence (P05979 whole entry)": "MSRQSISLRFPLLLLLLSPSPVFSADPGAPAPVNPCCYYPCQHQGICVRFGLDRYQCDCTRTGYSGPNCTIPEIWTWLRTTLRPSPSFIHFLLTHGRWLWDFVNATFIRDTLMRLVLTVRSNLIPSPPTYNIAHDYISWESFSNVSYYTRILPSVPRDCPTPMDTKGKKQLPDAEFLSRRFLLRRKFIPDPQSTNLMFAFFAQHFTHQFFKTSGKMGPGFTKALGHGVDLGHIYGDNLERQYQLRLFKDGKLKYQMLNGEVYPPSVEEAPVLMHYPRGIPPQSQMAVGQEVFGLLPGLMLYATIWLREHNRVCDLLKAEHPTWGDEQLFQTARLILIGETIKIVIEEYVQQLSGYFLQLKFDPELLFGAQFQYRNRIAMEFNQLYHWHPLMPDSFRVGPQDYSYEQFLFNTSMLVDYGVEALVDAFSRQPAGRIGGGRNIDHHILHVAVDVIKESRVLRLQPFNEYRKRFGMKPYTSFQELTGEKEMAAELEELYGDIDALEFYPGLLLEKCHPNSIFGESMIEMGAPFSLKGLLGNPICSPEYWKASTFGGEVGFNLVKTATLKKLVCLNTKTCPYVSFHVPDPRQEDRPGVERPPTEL", "test": "Inhibition of ovine COX-1 using arachidonic acid as substrate preincubated for 10 mins followed by substrate addition and measured after 2 mins by EIA", "in_short": "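COX-1 EIA run at 10⁻⁴–10⁻⁸ M in triplicate. Enzyme with heme in reaction buffer plus inhibitor, incubated 10 min at 37 °C. Boiled (3 min) enzyme served as background. Prostaglandin output quantified to give IC50.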"}, "Mus musculus [3]": {"system": "Mus musculus", "test": "Analgesic activity in Swiss albino mouse assessed as inhibition of acetic acid-induced writhing at 5 mg/kg, ip administered 30 mins prior to acetic acid challenge and measured after 30 mins relative to control", "type": "functional", "in_short": "(§1)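 Mice pretreated i.p. with indomethacin (10 mg/kg) or test compound (5 mg/kg) 30 min before 0.6% v/v acetic acid injection. Control group also received acetic acid. Animals placed in a transparent box and abdominal writhings counted for 30 min. Six animals per group, one-way ANOVA with Tukey's test, mean ± SEM.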"}, "[4]": {"molecular_target": "Prostaglandin G/H synthase 1 (Homo sapiens) (UniProt P23219)", "sequence (P23219 whole entry)": "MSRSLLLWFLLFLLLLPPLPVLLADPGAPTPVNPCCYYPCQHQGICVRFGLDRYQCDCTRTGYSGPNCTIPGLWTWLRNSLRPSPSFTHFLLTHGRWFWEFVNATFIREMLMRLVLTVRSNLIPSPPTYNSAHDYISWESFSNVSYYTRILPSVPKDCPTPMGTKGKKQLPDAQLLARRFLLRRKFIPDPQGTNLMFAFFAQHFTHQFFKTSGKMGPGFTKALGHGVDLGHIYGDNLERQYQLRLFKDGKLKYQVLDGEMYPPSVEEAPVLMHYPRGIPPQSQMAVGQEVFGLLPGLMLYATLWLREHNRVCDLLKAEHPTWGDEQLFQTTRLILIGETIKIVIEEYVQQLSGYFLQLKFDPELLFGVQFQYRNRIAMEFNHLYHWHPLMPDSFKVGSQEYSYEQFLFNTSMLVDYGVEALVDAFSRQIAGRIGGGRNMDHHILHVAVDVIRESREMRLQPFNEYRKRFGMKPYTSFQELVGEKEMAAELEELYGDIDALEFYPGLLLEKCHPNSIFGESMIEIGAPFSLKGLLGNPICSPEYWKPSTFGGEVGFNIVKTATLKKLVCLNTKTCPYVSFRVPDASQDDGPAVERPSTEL", "test": "Inhibition of COX1 in human whole blood assessed as reduction in calcium ionophore-stimulated TXB2 production by ELISA", "type": "tissue-based"}, "Mus musculus [5]": {"system": "Mus musculus", "test": "Analgesic activity in Swiss albino mouse assessed as inhibition of acetic acid-induced writhing at 10 mg/kg, ip administered 30 mins prior to acetic acid challenge and measured after 30 mins relative to control", "type": "functional", "set-up": "scale not given: the % may be the effect or the level left", "settings": "time 60 min, 1 h", "in_short": "as §1"}, "Mus musculus [6]": {"system": "Mus musculus", "test": "Antiinflammatory activity in Swiss albino mouse model of carrageenan-induced paw edema assessed as reduction in paw thickness at 10 mg/kg, administered 30 mins prior to carrageenan challenge and measured upto 360 mins", "type": "functional", "set-up": "scale not given: the % may be the effect or the level left", "settings": "time 390 min, 6.5 h", "in_short": "(§2)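 100 μL freshly prepared 1% carrageenan injected into the subplantar hind paw, with indomethacin (10 mg/kg) or test compound given 30 min before. Dose–response arm used 0.5, 2.5, 5, 10, 20 mg/kg. Six animals per group. Paw thickness (mm) read at 15, 30, 60, 120, 180, 240, 300, 360 min. Result expressed as % decrease versus control.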"}, "Mus musculus [7]": {"system": "Mus musculus", "test": "Antiinflammatory activity in Swiss albino mouse model of carrageenan-induced paw edema assessed as reduction in paw thickness at 5 mg/kg, administered 30 mins prior to carrageenan challenge and measured upto 360 mins relative to control", "type": "functional", "set-up": "scale not given: the % may be the effect or the level left", "settings": "time 390 min, 6.5 h", "in_short": "as §2"}}, "note": "Calls of active or inactive are those of the source. No cut-off for these calls is given here."}
{"compound": "CC(c1cc2ccccc2s1)N(O)C(N)=O", "note": "(configuration not stated) [ZILEUTON]", "values": [{"measurement": "IC50", "setting": "[1]", "result": 0.3, "unit": "µM"}]}
{"compound": "CCOC(=O)Cn1nncc1CO[C@@H](C(=O)OCC)[C@@H](OCc1cnnn1CC(=O)OCC)C(=O)OCC", "values": [{"measurement": "IC50", "setting": "[1]", "result": 0.3, "unit": "µM"}, {"measurement": "IC50", "setting": "[2]", "result": 60, "unit": "µM"}, {"measurement": "Activity", "setting": "Mus musculus [3]; time 60.0 min", "result": "Active"}]}
{"compound": "CCOC(=O)[C@H](O)[C@@H](OCc1cnnn1[C@@H](Cc1ccccc1)C(=O)OC)C(=O)OCC", "values": [{"measurement": "IC50", "setting": "[1]", "result": 8, "unit": "µM"}, {"measurement": "IC50", "setting": "[2]", "result": 55, "unit": "µM"}]}
{"compound": "COc1ccc2c(c1)c(CC(=O)O)c(C)n2C(=O)c1ccc(Cl)cc1", "note": "[INDOMETHACIN]", "values": [{"measurement": "Activity", "setting": "[4]", "result": 0.9, "unit": "ng/mL"}, {"measurement": "Activity", "setting": "Mus musculus [5]", "result": 55, "unit": "%"}, {"measurement": "Activity", "setting": "Mus musculus [6]", "result": 30, "unit": "%"}]}
{"compound": "CCOC(=O)[C@H](OCc1cnnn1[C@@H](Cc1ccccc1)C(=O)OC)[C@@H](OCc1cnnn1[C@@H](Cc1ccccc1)C(=O)OC)C(=O)OCC", "values": [{"measurement": "IC50", "setting": "[1]", "result": 0.09, "unit": "µM"}, {"measurement": "IC50", "setting": "[2]", "result": 90, "unit": "µM"}]}
{"compound": "COC(=O)[C@H](Cc1ccccc1)n1nncc1COc1ccc2ccccc2c1-c1c(OCc2cnnn2[C@@H](Cc2ccccc2)C(=O)OC)ccc2ccccc12", "values": [{"measurement": "IC50", "setting": "[1]", "result": 3, "unit": "µM"}, {"measurement": "IC50", "setting": "[2]", "result": 150, "unit": "µM"}]}
{"compound": "O=C(O)[C@H](OCc1cnnn1[C@@H](Cc1ccccc1)C(=O)O)[C@@H](OCc1cnnn1[C@@H](Cc1ccccc1)C(=O)O)C(=O)O", "values": [{"measurement": "IC50", "setting": "[1]", "result": 0.5, "unit": "µM"}, {"measurement": "Activity", "setting": "Mus musculus [3]; time 60.0 min", "result": "inactive"}]}
{"compound": "CCOC(=O)[C@H](O)[C@@H](OCc1cnnn1[C@@H](Cc1ccc(O)cc1)C(=O)OC)C(=O)OCC", "values": [{"measurement": "IC50", "setting": "[1]", "result": 12, "unit": "µM"}, {"measurement": "IC50", "setting": "[2]", "result": 80, "unit": "µM"}]}
{"compound": "O=C1NC(=O)C(=Cc2cn(C[C@H](O)COc3cc(O)c4c(=O)cc(-c5ccccc5)oc4c3)c3ccccc23)C(=O)N1", "values": [{"measurement": "IC50", "setting": "[1]", "result": 0.0015, "unit": "µM"}, {"measurement": "IC50", "setting": "[2]", "result": 0.34, "unit": "µM"}]}
{"compound": "COC(=O)[C@H](Cc1ccc(O)cc1)n1nncc1COc1ccc2ccccc2c1-c1c(OCc2cnnn2[C@@H](Cc2ccc(O)cc2)C(=O)OC)ccc2ccccc12", "values": [{"measurement": "IC50", "setting": "[1]", "result": 0.6, "unit": "µM"}, {"measurement": "IC50", "setting": "[2]", "result": "> 10", "unit": "µM"}, {"measurement": "Activity", "setting": "Mus musculus [3]; time 60.0 min", "result": "inactive"}]}
{"compound": "COc1ccc(-n2nc(CCC(=O)N(C)O)cc2-c2ccc(Cl)cc2)cc1", "note": "[TEPOXALIN]", "values": [{"measurement": "IC50", "setting": "[1]", "result": 0.15, "unit": "µM"}]}
{"compound": "COC(=O)[C@H](Cc1c[nH]c2ccccc12)n1nncc1COc1ccc2ccccc2c1-c1c(OCc2cnnn2[C@@H](Cc2c[nH]c3ccccc23)C(=O)OC)ccc2ccccc12", "values": [{"measurement": "IC50", "setting": "[1]", "result": 1, "unit": "µM"}, {"measurement": "IC50", "setting": "[2]", "result": 90, "unit": "µM"}]}
{"compound": "COc1cc(-c2cc(C(=O)CCCOc3ccc4ccc(=O)oc4c3)nn2-c2ccccc2)cc(OC)c1OC", "values": [{"measurement": "IC50", "setting": "[1]", "result": 0.87, "unit": "µM"}, {"measurement": "IC50", "setting": "[2]", "result": 53.1, "unit": "µM"}]}
{"compound": "Cc1ccc(S(=O)(=O)n2cc(C(=O)C(=O)N[C@H](C(=O)NCC(=O)O)c3c[nH]c4ccccc34)c3ccccc32)cc1", "values": [{"measurement": "IC50", "setting": "[1]", "result": 0.08, "unit": "µM"}, {"measurement": "IC50", "setting": "[2]", "result": 12.9, "unit": "µM"}]}
{"compound": "CCOC(=O)Cn1nncc1CO[C@@H](C(=O)OCC)[C@@H](O)C(=O)OCC", "values": [{"measurement": "IC50", "setting": "[1]", "result": 6, "unit": "µM"}, {"measurement": "IC50", "setting": "[2]", "result": 95, "unit": "µM"}]}
{"compound": "CC1(C)Cc2c(-c3ccccc3)c(-c3ccc(Cl)cc3)c(CC(=O)O)n2C1", "note": "[LICOFELONE]", "values": [{"measurement": "IC50", "setting": "[1]", "result": 0.18, "unit": "µM"}, {"measurement": "IC50", "setting": "[2]", "result": 0.21, "unit": "µM"}]}
{"compound": "CCOC(=O)[C@H](OCc1cnnn1[C@H](Cc1ccc(O)cc1)C(=O)OC)[C@@H](OCc1cnnn1[C@@H](Cc1ccc(O)cc1)C(=O)OC)C(=O)OCC", "values": [{"measurement": "IC50", "setting": "[1]", "result": 0.14, "unit": "µM"}, {"measurement": "IC50", "setting": "[2]", "result": "> 10", "unit": "µM"}]}
{"compound": "CCOC(=O)Cn1nncc1COc1ccc2ccccc2c1-c1c(OCc2cnnn2CC(=O)OCC)ccc2ccccc12", "values": [{"measurement": "IC50", "setting": "[1]", "result": 11, "unit": "µM"}, {"measurement": "IC50", "setting": "[2]", "result": 70, "unit": "µM"}]}
{"compound": "COC(=O)[C@H](CO)n1nncc1COc1ccc2ccccc2c1-c1c(OCc2cnnn2[C@@H](CO)C(=O)OC)ccc2ccccc12", "values": [{"measurement": "IC50", "setting": "[1]", "result": 6, "unit": "µM"}, {"measurement": "IC50", "setting": "[2]", "result": 86, "unit": "µM"}]}
{"compound": "CCOC(=O)[C@H](O)[C@@H](OCc1cnnn1[C@@H](CO)C(=O)OC)C(=O)OCC", "values": [{"measurement": "IC50", "setting": "[1]", "result": 14, "unit": "µM"}, {"measurement": "IC50", "setting": "[2]", "result": 110, "unit": "µM"}]}
{"compound": "CCOC(=O)[C@H](OCc1cnnn1[C@@H](CO)C(=O)OC)[C@@H](OCc1cnnn1[C@@H](CO)C(=O)OC)C(=O)OCC", "values": [{"measurement": "IC50", "setting": "[1]", "result": 1.3, "unit": "µM"}, {"measurement": "IC50", "setting": "[2]", "result": 54, "unit": "µM"}, {"measurement": "Activity", "setting": "Mus musculus [3]; time 60.0 min", "result": "Active"}]}
{"compound": "CCOC(=O)[C@H](OCc1cnnn1[C@@H](Cc1ccc(O)cc1)C(=O)OC)[C@@H](OCc1cnnn1[C@@H](Cc1ccc(O)cc1)C(=O)OC)C(=O)OCC", "values": [{"measurement": "IC50", "setting": "[1]", "result": 0.15, "unit": "µM"}, {"measurement": "IC50", "setting": "[2]", "result": "> 10", "unit": "µM"}, {"measurement": "Activity", "setting": "Mus musculus [3]; time 60.0 min", "result": "inactive"}]}
{"compound": "CCOC(=O)[C@H](OCc1cnnn1[C@@H](Cc1c[nH]c2ccccc12)C(=O)OC)[C@@H](OCc1cnnn1[C@@H](Cc1c[nH]c2ccccc12)C(=O)OC)C(=O)OCC", "values": [{"measurement": "IC50", "setting": "[1]", "result": 0.45, "unit": "µM"}, {"measurement": "IC50", "setting": "[2]", "result": "> 10", "unit": "µM"}, {"measurement": "Activity", "setting": "Mus musculus [3]; time 60.0 min", "result": "inactive"}]}
{"compound": "Cc1ccc(-c2cc(C(F)(F)F)nn2-c2ccc(S(N)(=O)=O)cc2)cc1", "note": "[CELECOXIB]", "values": [{"measurement": "Activity", "setting": "Mus musculus [3]; time 60 min, 1 h", "result": 62, "unit": "%"}, {"measurement": "Activity", "setting": "Mus musculus [7]", "result": 33, "unit": "%"}]}
